The record followed here is ChEMBL document CHEMBL1124864, “Synthesis and biological evaluation of new antimuscarinic compounds with amidine basic centers. A useful bioisosteric replacement of classical cationic heads” (J Med Chem, 1990).

The species entered for data set [1] is Cavia porcellus. The data set is described as follows: In vitro functional studies in guinea pig ileum.
Data set [2] is filed under the species Cavia porcellus. The data set is described as follows: In vitro functional studies in guinea pig left atrium. The note with it: Cardiac atrium.
Data set [3] concerns the target T1, Muscarinic acetylcholine receptor M1 (Rattus norvegicus, UniProt P08482).
T1 sequence (P08482 whole entry): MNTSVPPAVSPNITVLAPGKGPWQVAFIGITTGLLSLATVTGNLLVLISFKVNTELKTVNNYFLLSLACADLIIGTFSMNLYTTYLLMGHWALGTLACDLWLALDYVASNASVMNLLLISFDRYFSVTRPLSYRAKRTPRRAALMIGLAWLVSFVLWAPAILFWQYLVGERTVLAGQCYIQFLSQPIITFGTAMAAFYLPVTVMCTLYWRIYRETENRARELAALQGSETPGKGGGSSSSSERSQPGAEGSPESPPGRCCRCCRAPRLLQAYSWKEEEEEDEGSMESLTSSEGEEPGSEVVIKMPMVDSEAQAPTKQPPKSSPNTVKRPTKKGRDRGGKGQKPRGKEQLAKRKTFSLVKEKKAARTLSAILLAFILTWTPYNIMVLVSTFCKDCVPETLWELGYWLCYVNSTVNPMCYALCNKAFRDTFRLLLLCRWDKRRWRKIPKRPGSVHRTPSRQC
Put plainly: In vitro receptor binding against Muscarinic acetylcholine receptor M1 in rat cerebral cortex was determined using [3H]pirenzepine. It is filed as tissue-based. The method, boiled down: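 Rat cortex, heart or submandibular gland homogenates in Na+-Mg2+-HEPES pH 7.4, incubated 45 min at 30 °C with radioligand plus varying cold ligand. Separated by centrifugation, pellets washed and counted, in triplicate. KD from IC50 by nonlinear regression with Cheng–Prusoff correction; Hill slopes by linear regression.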

Data set [4] deals with Rattus norvegicus. The data set is described as follows: […] activity against carbachol-induced colonic spasms in rat (iv). It is filed as functional. The method, boiled down: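 Compounds given iv 2 min before each spasmogen dose. Percent inhibition of pretreatment contractions; ED50 with 95% confidence limits from linear regression of log dose-response curves.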
The subject of data set [5] is Rattus norvegicus. The data set is described as follows: In vivo activity against oxotremorine induced tremors in rat (iv).
Data set [6] deals with Rattus norvegicus. Put plainly: In vivo activity against oxotremorine induced salivation in rat (iv).
Data set [7] addresses T2, Muscarinic acetylcholine receptor M2 (Rattus norvegicus, UniProt P10980).
T2 sequence (P10980 whole entry): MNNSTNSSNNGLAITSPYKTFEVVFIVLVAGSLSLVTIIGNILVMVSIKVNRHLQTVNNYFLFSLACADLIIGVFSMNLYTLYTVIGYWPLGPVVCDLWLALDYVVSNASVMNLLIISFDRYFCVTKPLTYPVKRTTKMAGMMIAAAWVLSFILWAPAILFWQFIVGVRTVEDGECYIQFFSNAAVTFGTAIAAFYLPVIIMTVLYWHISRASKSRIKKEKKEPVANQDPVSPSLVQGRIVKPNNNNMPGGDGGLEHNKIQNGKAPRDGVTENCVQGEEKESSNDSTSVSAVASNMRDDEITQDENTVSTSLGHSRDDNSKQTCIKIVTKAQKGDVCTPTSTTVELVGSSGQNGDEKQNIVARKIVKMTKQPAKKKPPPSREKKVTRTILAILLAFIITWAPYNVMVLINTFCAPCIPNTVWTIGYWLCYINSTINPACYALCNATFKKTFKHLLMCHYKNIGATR
Put plainly: In vitro receptor binding against Muscarinic acetylcholine receptor M2 in rat heart was determined using [3H]NMS.

Data set [8] addresses Muscarinic acetylcholine receptor M3 (Rattus norvegicus, UniProt P08483). The data set is described as follows: In vitro receptor binding against Muscarinic acetylcholine receptor M3 in rat submandibular gland was determined using [3H]NMS.
Data set [9] in a line: pKa value was determined. Type of data set: physicochemical. The method, boiled down:
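Macroscopic pKa measured by potentiometric titration in water containing a few milliliters of methanol, with a glass electrode.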

Sequence of Muscarinic acetylcholine receptor M3 (P08483 whole entry): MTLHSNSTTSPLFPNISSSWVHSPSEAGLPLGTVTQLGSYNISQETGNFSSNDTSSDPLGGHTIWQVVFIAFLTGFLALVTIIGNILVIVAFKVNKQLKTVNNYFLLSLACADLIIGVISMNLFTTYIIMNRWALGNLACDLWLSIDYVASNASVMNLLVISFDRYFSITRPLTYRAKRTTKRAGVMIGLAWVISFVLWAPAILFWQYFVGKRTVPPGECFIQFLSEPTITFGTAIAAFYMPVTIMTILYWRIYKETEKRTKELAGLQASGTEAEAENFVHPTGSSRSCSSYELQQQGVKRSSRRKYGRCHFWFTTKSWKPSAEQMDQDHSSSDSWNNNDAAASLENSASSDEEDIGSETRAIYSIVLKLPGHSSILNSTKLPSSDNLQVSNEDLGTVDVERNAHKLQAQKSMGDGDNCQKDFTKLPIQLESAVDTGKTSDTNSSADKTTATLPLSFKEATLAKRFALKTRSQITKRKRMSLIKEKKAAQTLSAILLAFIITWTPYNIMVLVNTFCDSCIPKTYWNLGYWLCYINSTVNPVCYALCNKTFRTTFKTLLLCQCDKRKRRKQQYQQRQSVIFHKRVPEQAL

The term Kd denotes the constant that tells how readily two partners part at equilibrium. Lower therefore signals higher affinity. One may read the ED50 as the midpoint of the dose-response relation. In the case of `CCCC[N+]1(C)C2CC(OC(=O)C(CO)c3ccccc3)CC1C1OC12.[Br-]` (centres undefined), the Kb came to 56.3 nM in the data set filed under Cavia porcellus [1] and 58.4 nM in the data set listed under Cavia porcellus [2]. The equilibrium dissociation constant (Kd) was found to be 300 nM in data set [3], 220 nM in data set [7] and 220 nM in data set [8]. For the same compound, the ED50 is 52.9 µg/kg in the data set on Rattus norvegicus [4], greater than 3000 µg/kg in the data set on Rattus norvegicus [5] and 385 µg/kg in the data set with Rattus norvegicus [6].
As for `C[N+]1(C)C2CC(OC(=O)C(CO)c3ccccc3)CC1C1OC12` (centres undefined), the Kb turned out to be 0.17 nM in the data set listed under Cavia porcellus [1] and 0.38 nM in the data set filed under Cavia porcellus [2].
What is called pKa is the pH at which an ionisable group is half protonated. High values mean a weaker acid or stronger base, low ones a stronger acid or weaker base. `O=C(O[C@@H]1C[C@@H]2N[C@H](C1)[C@@H]1O[C@@H]12)[C@H](CO)c1ccccc1`: the pKa in [9] was determined as 7.09.
As for `CC(=N)N1C2CC(OC(=O)C(CO)c3ccccc3)CC1C1OC12.Cl` (centres undefined), in [9], the pKa turned out to be 10.7. For the same compound, the Kb was found to be 1.55 nM in the data set filed under Cavia porcellus [1] and 5.02 nM in the data set filed under Cavia porcellus [2]. Further, the figures for the Kd in [3], in data set [7] and in [8] were 3.4 nM, 6.7 nM and 3.5 nM, respectively. Moreover, the ED50 in the data set with Rattus norvegicus [4] is 3.9 µg/kg; in the data set on Rattus norvegicus [5] it was 1700 µg/kg; in the data set on Rattus norvegicus [6], 4.1 µg/kg.
In [9], `Cl.N=CN1C2CC(OC(=O)C(CO)c3ccccc3)CC1C1OC12` (centres undefined) yielded a pKa of 9.78. The Kb in the data set filed under Cavia porcellus [1] is 1.68 nM; in the data set filed under Cavia porcellus [2], 6.55 nM. The Kd in data set [3] was 3.6 nM; in data set [7], 10 nM; in data set [8], 5 nM. Besides, the results for the 50% effective dose (ED50) in the data set on Rattus norvegicus [4], in the data set on Rattus norvegicus [5] and with Rattus norvegicus [6] were 6.1 µg/kg, 1300 µg/kg and 2.45 µg/kg, respectively.
As for `Cl.N=CN1C2CCC1CC(OC(=O)C(CO)c1ccccc1)C2` (centres undefined), in data set [9], the pKa was found to be 10.3. In addition, the Kb in the data set filed under Cavia porcellus [1] is 0.72 nM; in the data set listed under Cavia porcellus [2], 1.59 nM. In addition, the figures for the Kd in [3], in data set [7] and in data set [8] were 1.1 nM, 1.6 nM and 1.4 nM, respectively. Moreover, the ED50 in the data set on Rattus norvegicus [4] is 3.5 µg/kg; with Rattus norvegicus [5], greater than 10000 µg/kg; in the data set on Rattus norvegicus [6], 3.9 µg/kg.
Regarding `Cl.N=C(N)N1C2CC(OC(=O)C(CO)c3ccccc3)CC1C1OC12` (centres undefined), the pKa in data set [9] is 10.8. Further, the Kb in the data set listed under Cavia porcellus [1] is 5.18 nM; in the data set listed under Cavia porcellus [2], 16.4 nM. Moreover, the results for the equilibrium dissociation constant (Kd) in data set [3], in [7] and in data set [8] were 7.5 nM, 23 nM and 4.5 nM, respectively. The results for the ED50 with Rattus norvegicus [4], with Rattus norvegicus [5] and in the data set with Rattus norvegicus [6] were 18.6 µg/kg, greater than 3000 µg/kg and 18.8 µg/kg, respectively.
`CC(=N)N1C2CCC1CC(OC(=O)C(CO)c1ccccc1)C2.Cl` (centres undefined) came in with a pKa in data set [9] of 10.9. Moreover, the Kb is 1.61 nM in the data set listed under Cavia porcellus [1] and 3.17 nM in the data set listed under Cavia porcellus [2]. In addition, the figures for the dissociation constant (Kd) in data set [3], in data set [7] and in data set [8] were 2 nM, 10 nM and 3.1 nM, respectively. Also, the 50% effective dose (ED50) was 3.3 µg/kg with Rattus norvegicus [4], greater than 10000 µg/kg with Rattus norvegicus [5] and 6.2 µg/kg with Rattus norvegicus [6].
The compound `Cl.N=C(N)N1C2CCC1CC(OC(=O)C(CO)c1ccccc1)C2` (centres undefined) registered a pKa in data set [9] of 11.6. Also, the results for the Kb in the data set listed under Cavia porcellus [1] and in the data set listed under Cavia porcellus [2] were 1.92 nM and 3.06 nM, respectively. The figures for the Kd in data set [3], in data set [7] and in data set [8] were 7 nM, 11 nM and 2.5 nM, respectively. Further, the ED50 was 9.8 µg/kg with Rattus norvegicus [4], greater than 3000 µg/kg with Rattus norvegicus [5] and 5.8 µg/kg in the data set on Rattus norvegicus [6].
As for `C[N+]1(C)[C@@H]2CC[C@H]1C[C@@H](OC(=O)C(CO)c1ccccc1)C2` (some centres undefined) [ATROPINE METHYLBROMIDE], the values for the Kb in the data set listed under Cavia porcellus [1] and in the data set filed under Cavia porcellus [2] were 0.71 nM and 1.29 nM, respectively. Further, the dissociation constant Kd is 2.7 nM in data set [7] and 2.6 nM in [8].
On to `CN1[C@@H]2CC[C@H]1C[C@@H](OC(=O)C(CO)c1ccccc1)C2` (some centres undefined) [ATROPINE], for which the Kb is 3.16 nM in the data set listed under Cavia porcellus [1] and 0.66 nM in the data set listed under Cavia porcellus [2]. In addition, the ED50 amounted to 4.5 µg/kg in the data set on Rattus norvegicus [4], 453 µg/kg with Rattus norvegicus [5] and 8.6 µg/kg in the data set with Rattus norvegicus [6].
On to `CN1[C@@H]2C[C@@H](OC(=O)[C@H](CO)c3ccccc3)C[C@H]1[C@@H]1O[C@@H]12` [SCOPOLAMINE], for which the Kb in the data set listed under Cavia porcellus [1] turned out to be 0.4 nM; in the data set filed under Cavia porcellus [2] it was 0.17 nM. Besides, the ED50 was 5.8 µg/kg in the data set with Rattus norvegicus [4], 11 µg/kg with Rattus norvegicus [5] and 2.6 µg/kg in the data set on Rattus norvegicus [6].
